Test [1] has as its system MT4. Briefly: (§1) Inhibitory activity against resistant HIV-1 strain MC639r was determined. The class given is functional, cell-based. To be noted: Homo sapiens.
Test [2] deals with H9. As to the kind of experiment: Ability to inhibit HIV-1 multiplication in chronically infected H9/IIIB cells. The note with it: Homo sapiens. The class given is functional, cell-based. Put shortly:
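Value taken as compound dose lowering infectious HIV-1 titer by 1 log in chronically infected H9/IIIB cells. Titer was read in C8166 cells by limiting dilution (1:2, 4 replica wells per dilution), with light-microscope scoring of cytopathicity after 4 days, expressed as CCID50/mL. Data are means of three separate experiments.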

In test [3] the test system is MT4. As to the kind of experiment: Dose required to achieve 50% protection of MT-4 cells from the HIV-1 induced cytopathogenicity in HIV-1 infected MT-4 cells. The note with it: Homo sapiens. (Cytopathic effects are the visible damage that an infection or toxin causes in cultured cells.)
The subject of test [4] is MT4. As to the kind of experiment: (§2) Inhibitory activity against resistant HIV-1 strain NevR was determined. Format: functional, cell-based. The note with it: Homo sapiens.
The subject of test [5] is C8166. As to the kind of experiment: Ability to inhibit HIV-2 multiplication in acutely infected C8166 cells. Format: functional, cell-based. The note with it: Homo sapiens. Put shortly:
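C8166 cells (1×10^4 per well) in RPMI 1640 with 10% FCS were infected with 1000 CCID50 of HIV-2 ROD, alongside serial compound dilutions from DMSO stock. After 5 days at 37 °C, viable cells were counted by MTT. EC50 is the dose giving 50% protection from virus-induced cytopathicity. Data are means of three experiments.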

Test [6] deals with MT4. As to the kind of experiment: Dose required to reduce the viability of mock-infected cells by 50%. The class given is functional. The note with it: Homo sapiens. Put shortly:
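Mock-infected MT-4 cells (1×10^4 per well) were exposed to compound dilutions in parallel with the antiviral assay. After 4 days at 37 °C, viability was measured by MTT. CC50 is the dose reducing viable cell number by 50%.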

In test [7] the test system is Human immunodeficiency virus type 1. Briefly: Selectivity index is the ratio of CC50 to EC50. To be noted: Human immunodeficiency virus 1.
The target of test [8] is Human immunodeficiency virus type 1 reverse transcriptase (Human immunodeficiency virus 1, UniProt Q72547). As to the kind of experiment: Compound concentration required to inhibit the HIV-1 recombinant Reverse transcriptase (rRT) activity by 50%.
The subject of test [9] is MT4. Briefly: Inhibitor activity against resistant HIV-1 strain MC639r was determined. To be noted: Homo sapiens. The class given is functional, cell-based.
The subject of test [10] is MT4. Briefly: Inhibitory activity against resistant HIV-1 strain Nevr was determined. Format: functional, cell-based. The note with it: Homo sapiens.
For test [11], the system named is MT4. The description is as §1. Format: functional, Homo sapiens.
The test system of test [12] is MT4. The description is as §2. Format: functional, Homo sapiens.

pEC50, pIC50: −log10 of the molar value.

In general, pEC50 refers to the EC50 on a negative log10 scale, so that one unit is a factor of ten. Read a high pEC50 as a low EC50. The CC50 is the concentration that lowers cell viability or growth by half. The low end stands for harm at low concentration, the high end for better tolerance by the cells. Consider `CCC(C)Sc1nc(O)c(C)c(Cc2cccc3ccccc23)n1` (stereo unspecified), for which the pEC50 in test [1] is 5.22; in [2], below 4.00; in test [3], 6.00; in [4], below 4.00; in [5], below 4.00. For the same molecule, in [6], the CC50 is above 300 µM. Also, the Ratio in test [7] is above 300.

Usually pIC50 stands for the negative decadic logarithm of the IC50, by convention in mol/L. `Oc1cc(Cc2ccc3ccccc3c2)nc(SC2CCCCC2)n1`: the pEC50 in test [1] was 4.70; in [2], below 4.00; in test [3], 5.77; in test [4] it was below 4.00; in test [5], below 4.00. In [8], the pIC50 is 4.48. In test [6], this molecule came in with a 50% cytotoxic concentration (CC50) above 300 µM. In test [7], the Ratio was above 128.

As for `Cc1c(O)nc(SC2CCCC2)nc1Cc1cccc2ccccc12`, the pEC50 in test [1] is 4.79; in [2] it was below 4.00; in test [3], 5.22; in test [4] it was below 4.00; in [5], below 4.00. In addition, in test [6], the half-maximal cytotoxic concentration (CC50) is above 300 µM. Besides, the Ratio in [7] was above 50.

In the case of `CCC(C)Sc1nc(O)c(C)c(COc2ccccc2)n1` (stereo unspecified), the negative-log EC50 (pEC50) in test [2] was below 4.00; in test [9] it was below 4.00; in test [3] it was 5.05; in [4] it was below 4.00; in test [5] it was below 4.00. For the same molecule, it took 60 µM to reach half-maximal cytotoxicity in test [6] (CC50). Also, the Ratio in [7] was found to be 7.

As to `CCC(C)Sc1nc(O)cc(Cc2cccc3ccccc23)n1` (stereo unspecified), the pEC50 in test [1] was 5.68; in test [2], below 4.00; in test [3], 6.48; in [4], below 4.00; in test [5], below 4.00. Besides, the pIC50 in test [8] is 5.09. This molecule came in with a CC50 in [6] above 300 µM. Moreover, the Ratio in test [7] was above 909.

On to `CCC(C)Sc1nc(O)c(C)c(Cc2ccc3ccccc3c2)n1` (stereo unspecified), for which the pEC50 in test [1] was 4.75; in test [2], below 4.00; in test [3], 5.77; in test [4], below 4.00; in [5], below 4.00. Moreover, half-maximal cytotoxicity in test [6] (CC50) was put at 80 µM. Besides, the Ratio in [7] worked out at 47.

`Oc1cc(Cc2cccc3ccccc23)nc(SC2CCCC2)n1`: the pEC50 in test [2] was below 4.00; in [3], 5.70; in test [4], below 4.00; in test [10], below 4.00; in test [5] it was below 4.00. The molecule further had a CC50 in test [6] above 300 µM. For the same molecule, the Ratio in test [7] was above 150.

In the case of `Cc1cccc(Cc2nc(SC3CCCCC3)nc(O)c2C)c1`, the pEC50 in test [1], in test [2], in test [4] and in test [5] was below 4.00 in each case. For the same molecule, the pIC50 in test [8] was 6.05. For the same molecule, the CC50 in test [6] was above 300 µM. In addition, in test [7], the Ratio was above 500.

Consider `CCC(C)Sc1nc(O)cc(Cc2ccc3ccccc3c2)n1` (stereo unspecified), for which the pEC50 is 5.39 in test [1]; below 4.00 in test [2]; 5.55 in [3]; below 4.00 in [4]; below 4.00 in [5]. In addition, in test [8], the negative logarithm of the IC50 (pIC50) was 5.13. For the same molecule, the half-maximal cytotoxic concentration (CC50) in test [6] was found to be 40 µM. The Ratio in test [7] was 14.

As to `Cc1cn([C@H]2C[C@H](N=[N+]=[N-])[C@@H](CO)O2)c(=O)[nH]c1=O` [ZIDOVUDINE], the figures for the pEC50 in [2] and in test [5] were below 4.70 and 7.82, respectively. Further, the EIC50 in test [11] came out at 0.003 µM; in test [12], 0.013 µM. Besides, the CC50 in test [6] is above 80 µM.

These data come from ChEMBL document CHEMBL1130025, “Dihydro(alkylthio)(naphthylmethyl)oxopyrimidines: novel non-nucleoside reverse transcriptase inhibitors of the S-DABO series” (J Med Chem, 1997).
